A selection: hits, their analogues and other compounds. The true share with any hit is near 2.6%.
iPSC survival up – hiPSC single-cell survival enhancement. ATPlite luminescence; 100% = ROCK inhibitor wells, 0% = DMSO. survival enhancement, % at 20 µM. actives 0.044% (n = 360,000). AID 602274; in the data active = survival enhancement above about 18%;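 note: cells exposed to compounds for 16 hours before the ATP read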
ABCB6 inh MLPCN – blocks the human ABCB6 transporter | Q9NP58 | K562-ABCB6 porphyrin accumulation, flow cytometry, 1 h; active compounds read low | fluorescence ratio to DMSO, % at 10 µM | actives 0.19% (n = 360,000) | AID 602162;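 active = fluorescence ratio to DMSO below 75%, the collection mean minus 3 SD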;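 note: signal is porphyrin accumulated inside mitochondria; lower ratio means ABCB6 inhibition with less porphyrin fluorescence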
Exocytosis inh – lytic granule exocytosis inhibition. inhibition, % at 10 µM. actives 0.66% (n = 360,000). AID 651702. TALL-104 LAMP-1 surface exposure, flow cytometry; cells stimulated with thapsigargin and PMA;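 active = inhibition above about 55%, limit read from the data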
MC4R antag cAMP – human MC4R antagonism in cAMP assay; P32245; MC4R-expressing cells, MTII-stimulated cAMP, LANCE TR-FRET; inhibition, % at 6.5 µM; actives 0.48% (n = 360,000); AID 540295;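 active = inhibition above its plate's cutoff, the mean of tested wells on that plate plus 3 SD, cut at about 29% in these data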
Target sequence (P32245 whole entry, looked up): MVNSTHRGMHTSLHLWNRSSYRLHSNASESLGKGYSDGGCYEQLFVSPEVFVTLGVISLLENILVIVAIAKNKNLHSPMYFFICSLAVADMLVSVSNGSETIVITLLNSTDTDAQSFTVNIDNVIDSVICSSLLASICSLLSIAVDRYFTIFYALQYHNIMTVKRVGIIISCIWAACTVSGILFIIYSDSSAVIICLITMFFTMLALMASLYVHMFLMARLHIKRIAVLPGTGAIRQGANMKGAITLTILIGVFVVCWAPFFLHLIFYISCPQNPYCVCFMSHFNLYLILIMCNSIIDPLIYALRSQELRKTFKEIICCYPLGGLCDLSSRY
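System: U2OS cells stably expressing human melanocortin 4 receptor (MC4R). Reagent: Melanotan II challenge after compound preincubation. Doses: 6.5 µM. Times: 30-min compound, 1-h challenge, 1-h detection, room temperature. Measured by: TR-FRET with Eu-cAMP and labeled anti-cAMP, 671 nm. Replicates: singlicate.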
TbMetRS inhib – Trypanosoma brucei MetRS inhibition; purified T. brucei MetRS, ATP depletion, Kinase-Glo luminescence; AID 624268; actives 0.4% (n = 360,000); inhibition, % at 11.9 µM;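 active = inhibition above a per-plate cutoff of the control wells' mean inhibition plus 3 SD, cut at about 5.5% in these data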
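Material: T. brucei methionyl-tRNA synthetase, purified; reagent: substrates ATP, L-methionine and bulk Escherichia coli tRNA; dosing: 11.9 µM single point; timing: 15 min plus 2 h at 25 °C; detection: luminescence of leftover ATP; evaluation: % inhibition; control set: DMSO-only wells as low control; replicates: singlicate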
MC4R ag barr – agonists of human melanocortin 4 receptor (MC4R) beta-arrestin | AID 540308 | U2OS MC4R beta-arrestin complementation, luminescence; percent of melanotan II response, DMSO zero | P32245 | actives 0.98% (n = 360,000) | activation, % at 8.9 µM;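 active = activation above a per-plate cutoff, the mean activation of sample wells on that plate plus 3 SD, cut at about 8% in these data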
ABCB6 inh CP1 – blocks the human ABCB6 transporter; K562-ABCB6 porphyrin accumulation, flow cytometry, 1 h; active compounds read low; ratio response (% of DMSO), % at 10 µM; shares compounds with ABCB6 inh MLPCN; 700 tested, under 10 active;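 active = repeat-averaged ratio response below 75% of DMSO, the collection mean minus 3 SD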;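 note: median porphyrin fluorescence at 575 nm with 488 nm excitation from mitochondria; lower ratio means less porphyrin signal so ABCB6 inhibition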
Of the large screens only hits and unclear results are named; the others gave an inactive call (follow-up assays come after a bar, where shown).

COC(=O)CCSCC(=O)Nc1ccc(C)c(S(=O)(=O)N2CCCCC2)c1	none
CSC1=NCCN1C(=O)Cc1cccs1	none
O=C1N(CCCN2C(=O)C3(OCCO3)c3ccccc32)c2ccccc2C12OCCO2	ABCB6 inh MLPCN 68 | ABCB6 inh CP1 inactive
CC(=O)/C(N=Nc1ccc2c(c1)OCO2)=C(\C)O	ABCB6 inh MLPCN 74.0 | ABCB6 inh CP1 inactive
CC1(C(=O)NS(=O)(=O)c2ccccc2Cl)CCN1C(=O)C1(c2ccc(Cl)cc2)CC1 (centres undefined)	none | ABCB6 inh CP1 inactive
Cc1ccccc1OCC(=O)OCC(=O)c1ccc(OC(=O)c2ccccc2)cc1	ABCB6 inh MLPCN 44.0 | ABCB6 inh CP1 inactive
CCN(CC)CCN1C(=O)C(=O)/C(=C(/O)c2ccc(S(=O)(=O)N3CCOCC3)cc2)C1c1ccccc1 (centres undefined)	none
O=S(=O)(Nc1ccc(F)cc1)c1ccc(NC(=S)Nc2ccccc2)cc1	none
Cc1ccc(OCCOC(=O)c2nc3nccc(C)n3n2)cc1	none
O=C(O/N=C1\C(=O)N(c2ccccc2)c2ccccc21)C1CC1	none
CC(=O)Nc1ccc(OC(=O)c2c(-c3ccccc3Cl)noc2C)cc1	ABCB6 inh MLPCN 70.0 | ABCB6 inh CP1 inactive
O=C(Cc1cccs1)N1CCC(c2nc3c(nnn3Cc3ccccc3)c(=O)[nH]2)CC1	none | ABCB6 inh CP1 inactive
C/C(=N\Nc1nncc2ccccc12)c1ccc(O)cc1	none
CCCCCN(C(=O)CCC(=O)OCC(=O)NCCc1ccccc1)c1c(N)n(CCCC)c(=O)[nH]c1=O	none | ABCB6 inh CP1 inactive
CCOc1cc(C2/C(=C(/O)c3ccc(OC(C)C)cc3)C(=O)C(=O)N2CCCOC)ccc1O (centres undefined)	none
O=C(NCC1CCCO1)c1cc(S(=O)(=O)N2CCOCC2)ccc1Cl (centres undefined)	none
CC(=O)c1ccc(NC(=O)c2ccc3c(c2)C(=O)N(c2ccccn2)C3=O)cc1	none
CN(C)S(=O)(=O)N1CCC(n2nccc2NC(=O)CCCc2ccccc2)CC1	none
CC(=O)CN1C(=O)NC(c2ccccc2)(c2ccccc2)C1=O	ABCB6 inh MLPCN 46.0 | ABCB6 inh CP1 inactive
CCOC(=O)c1nn(-c2ccccc2F)c2nc(-c3ccco3)c(C#N)c(=O)n12	none
O=C(CCCn1cnc([N+](=O)[O-])n1)Nc1cccc(Cl)c1Cl	ABCB6 inh MLPCN 72.0 | ABCB6 inh CP1 inactive
CC(C)C[C@H](NC(=O)Nc1ccccc1F)C(=O)O	ABCB6 inh MLPCN 45.0 | ABCB6 inh CP1 inactive
CCCCn1c(=O)[nH]c(=O)c2c1nc(-c1ccc(OCC)cc1)n2CC	none
CC(C)(C)c1ccc(Cn2nnc3c(=O)[nH]c(C4CCN(C(=O)Cc5cccs5)CC4)nc32)cc1	ABCB6 inh MLPCN 68 | ABCB6 inh CP1 inactive
CCN(CC)C(=O)[C@H]1CC(CC(=O)NCc2ccc(OC)c(OC)c2)C(=O)N2CCc3c([nH]c4ccc(OC)cc34)[C@]12C (some centres undefined)	ABCB6 inh MLPCN 64.0 | ABCB6 inh CP1 inactive
COc1ccc(/C=C(/NC(=O)c2ccc(C)cc2)C(=O)NCC2CCCO2)cc1 (centres undefined)	none
CC(C)[C@H](NC(=O)OC(C)(C)C)C(=O)NCC1CCC(C(=O)N[C@@H](Cc2ccccc2)C(=O)O)CC1 (some centres undefined)	none
Cc1ccccc1Nc1nnc(SCC(=O)N(C)C2CCS(=O)(=O)C2)s1 (centres undefined)	none
Nc1nc(NCc2ccccc2)nc(Nc2cccc(F)c2)c1[N+](=O)[O-]	ABCB6 inh MLPCN 41 | ABCB6 inh CP1 inactive
O=C(Nc1cccc(Oc2ccccc2)c1)C1Cc2c(-c3ccc4c(c3)OCO4)ccnc2O1 (centres undefined)	none | ABCB6 inh CP1 inactive
CC1(C(=O)NS(=O)(=O)c2ccc(Cl)s2)CCN1C(=O)C1(c2ccc(Cl)cc2)CCC1 (centres undefined)	none | ABCB6 inh CP1 inactive
CC(OC(=O)CCN=C1NS(=O)(=O)c2ccccc21)C(=O)Nc1ccc(F)cc1 (centres undefined)	none
O=C(O)CCCCCNc1nc2ncn(Cc3ccccc3)c2c(=O)[nH]1	ABCB6 inh MLPCN 57.0 | ABCB6 inh CP1 inactive
O=C(NCC1CC1)Nc1cccc(Cl)c1	none
CC1CCN(C(=O)c2ccc(NC(=O)c3cccs3)cc2)CC1	ABCB6 inh MLPCN 53 | ABCB6 inh CP1 inactive
O=C(Nc1cccc(OC(F)(F)F)c1)C1Cc2c(-c3ccc4c(c3)OCO4)ccnc2O1 (centres undefined)	none | ABCB6 inh CP1 inactive
CCOC(=O)[C@@H]1[C@H]2COc3cc(OC)ccc3[C@H]2N2C(=O)N(c3cccc(F)c3)C(=O)[C@@]12C	ABCB6 inh MLPCN 73.0 | ABCB6 inh CP1 inactive
CCc1nnc(NC(=O)c2nc(Cl)ccc2Cl)s1	none
CSc1ccc(CN2C(=O)C(F)(F)Oc3c(C(C)=O)cccc32)cc1	ABCB6 inh MLPCN 74.0 | ABCB6 inh CP1 inactive
CN(Cc1ccc(OCC(O)CN(C)Cc2ccccc2)cc1)Cc1nccn1C (centres undefined)	none
CCn1nc(C(=O)O)c(=O)c2cc3c(cc21)OCO3	ABCB6 inh MLPCN 71.0 | ABCB6 inh CP1 inactive
CCOC(=O)C1CCN(C(c2ccccn2)c2c(C)[nH]c3ccccc23)CC1 (centres undefined)	none
COc1ccc(NC(=O)c2cc(CN3C(=O)c4ccccc4C3=O)ccc2OC)cn1	ABCB6 inh MLPCN 70 | ABCB6 inh CP1 inactive
COc1ccccc1N1C(=O)CC(Sc2nccc(C)n2)C1=O (centres undefined)	none
O=C(Nc1cccc(Cl)c1)NC1CCN(C2CCCCC2)C1 (centres undefined)	ABCB6 inh MLPCN 47.0 | ABCB6 inh CP1 inactive
Cc1nnc(NC(=O)c2ccccc2NC(=O)c2ccccc2)s1	none
O=C(CNC(=O)c1ccc(Cl)cc1Cl)OCc1ccccc1	none
C=C1CCN([C@@H](C)C(=O)NCc2ccc(Cl)cc2)S(=O)(=O)c2ccccc21	none
Cn1c(=O)c2ncn(CC(=O)NCCOCc3ccccc3Cl)c2n(C)c1=O	ABCB6 inh MLPCN 66 | ABCB6 inh CP1 inactive
CC1=CC2=NC(=O)/C(=C/c3cccn3Cc3ccccc3)C(=N)N2O1	none
Cc1nn(CCC#N)c(N)c1C1(O)C(=O)Nc2c(Cl)cc(Cl)cc21 (centres undefined)	ABCB6 inh MLPCN 13.0 | ABCB6 inh CP1 inactive
